Screening data from PubChem BioAssay.
RAM inhibit = inhibitors of the yeast RAM network | S. cerevisiae dse1pr::URA3 reporter, 5-FOA growth OD615, 2 d; analog-sensitive cbk1-as2 kinase mutant strain | inhibition, % at 50 µM | 190,000 tested, 1.8% active;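 active means inhibition above a set limit, 3 SD over mean compound inhibition, cut at about 8.4% in these data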;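 further: inhibition rescues growth on 5-FOA so higher OD means more RAM inhibition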
Measles CPE = protection of cells from measles virus | protection (pct of control), % at 4 µM | Measles virus-infected cells, CPE protection, absorbance | 140,000 tested, 1.5% active; in the data active means protection mostly above about 24%, no sharp cut-off; inactive means mostly below about 26%
BB579 growth dn = chemicals that inhibit yeast BB579 growth in restrictive medium (lifespan-shortening candidates); S. cerevisiae BB579 growth, OD615, 48 h; inhibition, % at 10 µM; 140,000 tested, 0.51% active;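 active means inhibition above a set limit, 3 SD over the mean compound inhibition, cut at about 44% in these data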
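test system = yeast BB579 (DeaD) | buffer or medium = restrictive CSMM-D medium | doses = single compound dose of 10 µM, 0.25% DMSO final | times = 4 h preincubation and 48 h exposure at 30 °C | technique = culture absorbance at 615 nm | benchmarks = amphotericin B 10 µg/mL, positive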
Yeast lifespan up = yeast lifespan extension; S. cerevisiae growth with nicotinamide, OD615; deaD strain in restrictive glucose medium; inhibition of the nicotinamide effect, % at 10 µM; 130,000 tested, 0.68% active;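 active means inhibition above a set limit, placed 3 SD over the median of all compounds, cut at about 26% in these data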
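assay system = DeaD-strain S. cerevisiae | measured by = absorbance at 615 nm | probe or stimulus = nicotinamide 1.5 mM | buffer or medium = CSMM-D glucose medium, restrictive | times = 48 h at 30 °C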
Phagocyt inh = macrophage phagocytosis inhibition | 110,000 tested, 0.07% active | J774A.1 macrophage IgG-bead phagocytosis, imaging | inhibition, % at 5 µM;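 active means inhibition above the mean of the plate negative controls plus 5 SD, cut at about 13% in these data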;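 further: phagocytic index as fraction of beads internalized from green versus red external bead signal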
Numbers stand for hits; 0 = inactive; - = no result shown. An excerpt weighted towards active compounds, which were near 3.6% of everything screened.

SMILES | RAM inhibit | Measles CPE | BB579 growth dn | Yeast lifespan up | Phagocyt inh
CCOc1ccccc1C(=O)N[C@H](C(=O)OCc1cc([N+](=O)[O-])cc2c1OCOC2)C(C)C | 8.8 | 0 | 0 | 0 | 0
O=C(c1cc(-c2ccccc2)nc2ccccc12)N1N=C(C(F)F)CC1(O)C(F)F (stereo not given) | 0 | 0 | 0 | 0 | 0
COc1cc(C(C[N+](=O)[O-])c2c(-c3ccccc3)cc3ccccn23)cc(OC)c1OC (stereo not given) | 0 | 0 | 0 | 78 | 0
COc1cccc(C(=O)NN2C(=O)C3C4C=CC(O4)C3C2=O)c1 (stereo not given) | 0 | 0 | 0 | 0 | 0
O=C(Cc1ccccc1)Nc1ccc(NC(=O)c2cccs2)cc1Cl | 0 | - | - | - | -
CC(OC(=O)c1cn(-c2ccccc2)nc1-c1cccnc1)C(N)=O (stereo not given) | 0 | - | - | - | -
O=C(c1cccc(Cl)c1)N1CCC(=O)N(C(COCc2cccc(Cl)c2)Cc2ccccc2)CC1 (stereo not given) | 9.5 | 0 | 0 | 0 | -
CCOC(=O)/C(=N\Nc1ccccc1Cl)N1CCN(C)CC1 | 0 | 0 | 0 | 0 | 0
Cc1noc(C)c1COC(=O)COc1ccc2c(C)cc(=O)oc2c1 | 0 | 39.3 | 0 | 0 | 0
COc1ccc(NC(=O)C2CCCN2S(=O)(=O)c2cccc3cccnc23)c(OC)c1 (stereo not given) | 0 | 0 | 98 | 0 | 0
O=C(O)CCCN1C(=O)C2C3CC(C2C1=O)C1C(c2ccccc2)c2sc(=O)n(-c4ccccc4)c2SC31 (stereo not given) | 0 | - | - | - | -
COc1cccc(-c2nnc(SCC(=O)N3CCCc4ccccc43)o2)c1 | 8.5 | 0 | 0 | 0 | 0
CCCC(=O)N1CCN(c2ccc(NC(=S)NC(=O)CC)cc2)CC1 | 0 | 0 | 0 | 0 | -
CSc1nc2ncc(C(=O)O)c(N)n2n1 | 0 | - | - | - | -
CCOC(=O)c1ccc(NC(=S)NNC(=O)C2(C)CC2(Cl)Cl)cc1 (stereo not given) | 0 | 0 | 0 | - | -
O=C(/C=C/c1ccccc1)NC1CCCc2ccccc21 (stereo not given) | 0 | - | - | - | -
CNC(=O)c1ccc(-c2sc3nc(N4CCOCC4)c4c(c3c2N)CCCC4)o1 | 9.3 | 0 | 0 | 0 | 0
Cc1ccccc1NC(=S)NCc1ccc(Cl)cc1 | 0 | 0 | 0 | 0 | 0
O=C(c1ccc(CSc2ccccc2)cc1)N1CCN(c2ccccc2)CC1 | 0 | - | - | - | -
Cc1cccc(C(=O)OCC(=O)NCCCc2ccccc2)c1 | 0 | - | - | - | -
c1ccc(-c2c(-c3ccccc3)n(Cc3ccco3)c3ncnc(NCCCn4ccnc4)c23)cc1 | 0 | 0 | 0 | 43 | 0
CCN(c1ccccc1)S(=O)(=O)c1ccc(OCc2c(C)noc2C)cc1 | 10 | 0 | 0 | 0 | 0
O=Cc1ccccc1OCc1nnsc1Cl | 0 | - | - | - | -
CC(=O)Nc1sc(C)c(C)c1C(=O)OC1CCOC1=O (stereo not given) | 0 | 37 | 0 | 0 | 0
O=C(NCc1ccc(Cl)cc1)c1ccccc1CCc1ccccc1 | 0 | 0 | 0 | 41 | 0
SMILES | RAM inhibit | Measles CPE | BB579 growth dn | Yeast lifespan up | Phagocyt inh
CCOC(=O)c1ccc(CNC(=O)CSc2nnnn2-c2ccc(Cl)cc2)o1 | 0 | 42.6 | 0 | 0 | 0
CCC(=NCCc1c(C)[nH]c2ccc(C)cc12)C1=C(O)CC(c2ccccc2)CC1=O (stereo not given) | 0 | 0 | 0 | 49.5 | 0
Oc1ccc(Cl)cc1C=Nc1ccccc1Br | 0 | 0 | 0 | 0 | 0
O=C(COC(=O)c1ccccc1C(=O)c1ccccc1)NCc1ccc(F)cc1 | 0 | - | - | - | -
O=C1CN(c2nc(-c3ccccc3)c3cc(Cl)ccc3n2)c2ccccc2N1 | 0 | 40 | 0 | 0 | 0
CCOC(=O)c1[nH]c2ccccc2c1NC(=O)c1ccc(S(=O)(=O)N2CCCC2)cc1 | 0 | 21 | 0 | 0 | -
O=C(N/N=C/C=C/c1ccco1)/C(=C/c1ccccc1)NC(=O)c1ccccc1 | 0 | 0 | 0 | 0 | -
Cc1ccc(-n2c(C)cc(-c3csc(N)n3)c2C)cc1 | 0 | 52 | 0 | 0 | 0
COc1cccc(-c2nc(CSCC(=O)N3CCc4ccccc43)c(C)o2)c1 | 8.8 | 0 | 0 | 0 | 0
Nc1nonc1C(=O)NCCN=Cc1ccccc1O | 0 | 0 | 0 | 0 | -
O=C1c2ccc3c4c(ccc(c24)C(=O)N1NC(=O)C(F)(F)F)CC3 | 0 | 0 | 54 | 0 | -
COC(=O)c1ccc(C(c2c(N)n(CC(C)C)c(=O)[nH]c2=O)N2CCN(c3ccccc3)CC2)cc1 (stereo not given) | 0 | 0 | 0 | 0 | 0
COc1ccc(-c2ncncc2-c2csc(C)n2)c(O)c1OC | 0 | 0 | 0 | 0 | 0
CCOC(=O)C(C(=O)OCC)C(C)(C)/C(C)=N\Nc1ccc([N+](=O)[O-])cc1[N+](=O)[O-] | 9.0 | 0 | 0 | 0 | 0
COc1ccc(NC(=O)COC(=O)CCCN2C(=O)c3ccccc3C2=O)cc1Cl | 0 | 0 | 0 | 0 | 0
N#CCC(=O)Nc1ccc(C(=O)OCC(=O)Nc2ccccc2Sc2ccccc2)cc1 | 8.4 | - | - | - | -
CCOC(=O)c1c(NC(=O)c2ccc(C)cc2)sc2c1CC(C)(C)OC2 | 10 | 0 | 0 | 0 | 0
CCN(CC)C(=O)c1ccccc1NS(C)(=O)=O | 0 | - | - | - | -
CCOC(=O)Cn1c2ccccc2c2nc(C)sc21 | 0 | - | - | - | -
Cc1cc(C(=O)OCC(=O)NCc2cccs2)c2ccccc2n1 | 0 | - | - | - | -
O=c1cc(CSc2nnc(COc3ccccc3)n2-c2ccccc2)c2ccccc2[nH]1 | 0 | 0 | 0 | 0 | -
CC1/C(=N/O)CC(c2ccccc2)N(C)C1c1ccccc1 (stereo not given) | 0 | 0 | 88 | - | -
CCOC(=O)c1ccc(NC(=O)CC2S/C(=N/N=C/c3c[nH]c4ccccc34)NC2=O)cc1 (stereo not given) | 0 | 28 | 0 | 0 | 0
O=C(O/N=C/C1=C(Cl)c2ccccc2CC1)c1ccc(F)cc1 | 9.5 | 0 | 0 | 0 | 0
CCOC(=O)NC(NCc1ccccc1)(C(F)(F)F)C(F)(F)F | 0 | 43.7 | 0 | 0 | -
SMILES | RAM inhibit | Measles CPE | BB579 growth dn | Yeast lifespan up | Phagocyt inh
CON/C=C(\C=Nc1ccc(Cl)cc1)c1ncc(C(F)(F)F)cc1Cl | 11 | 0 | 0 | 0 | 0
FCCCOc1ccc(-c2nccc(-c3ccc(Cl)cc3)n2)cc1 | 8.8 | 0 | 0 | 0 | 0
CCOc1ccccc1NC(=O)COC(=O)CC(NC(N)=O)c1ccc(Cl)cc1 (stereo not given) | 0 | - | - | - | -
Cn1c(COc2ccccc2)nnc1SCc1cc(=O)[nH]c2ccccc12 | 0 | 0 | 0 | 44 | 0
CC1(c2ccccc2)NC(=O)N(Cc2ccc([N+](=O)[O-])cc2)C1=O (stereo not given) | 0 | 53 | 0 | 0 | 0
Cc1cc(C(=O)NC(C)Cc2ccccc2)cc(C)c1[N+](=O)[O-] (stereo not given) | 0 | - | - | - | -
COc1ccccc1N1CCN(C(=O)c2ccc(CSc3ccccc3)cc2)CC1 | 9.8 | 0 | 0 | 0 | 0
COC(=O)[C@@H](N)CS | 0 | 0 | 0 | 0 | -
COc1ccc2cc(-c3cc(C(=O)O)c4ccccc4n3)ccc2c1 | 0 | 0 | 0 | 0 | -
COc1cc(/C=C2\SC(=Nc3ccc(N4CCOCC4)cc3)N(C)C2=O)ccc1OC(C)C(=O)O (stereo not given) | 0 | 0 | 0 | 0 | 0
Cc1ccc(C(=O)NC(C#N)=C(Cl)Cl)cc1 | 0 | - | - | - | -
